Series [1] concerns the target T1, Oxysterols receptor LXR-beta (Homo sapiens) (UniProt P55055).
T1 sequence (whole entry): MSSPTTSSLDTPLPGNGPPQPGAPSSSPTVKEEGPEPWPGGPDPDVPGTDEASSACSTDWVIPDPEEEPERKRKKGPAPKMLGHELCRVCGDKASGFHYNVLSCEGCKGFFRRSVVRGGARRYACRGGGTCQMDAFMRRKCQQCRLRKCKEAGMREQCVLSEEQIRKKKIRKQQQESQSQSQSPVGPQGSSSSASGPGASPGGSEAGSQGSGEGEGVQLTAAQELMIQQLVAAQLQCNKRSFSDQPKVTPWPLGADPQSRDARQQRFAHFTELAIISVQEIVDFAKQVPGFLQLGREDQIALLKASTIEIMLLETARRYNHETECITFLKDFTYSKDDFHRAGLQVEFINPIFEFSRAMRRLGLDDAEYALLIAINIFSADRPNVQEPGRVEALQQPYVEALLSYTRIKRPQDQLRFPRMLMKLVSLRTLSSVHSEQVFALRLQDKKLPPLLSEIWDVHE
In words: Agonist activity at human LXR-beta expressed in African green monkey CV1 cells measured after 18 to 20 hrs by luciferase reporter gene assay relative to pan agonist 1-(2,4-difluorobenzyl)-2-oxo-6-(4-phenoxyphenyl)-4-(trifluoromethyl)-1,2-dihydropyridine-3-carbonitrile. Format: cell-based. The settings on record: CV-1.

The target in series [2] is T2, Oxysterols receptor LXR-alpha (Homo sapiens, UniProt Q13133).
T2 sequence (Q13133 whole entry): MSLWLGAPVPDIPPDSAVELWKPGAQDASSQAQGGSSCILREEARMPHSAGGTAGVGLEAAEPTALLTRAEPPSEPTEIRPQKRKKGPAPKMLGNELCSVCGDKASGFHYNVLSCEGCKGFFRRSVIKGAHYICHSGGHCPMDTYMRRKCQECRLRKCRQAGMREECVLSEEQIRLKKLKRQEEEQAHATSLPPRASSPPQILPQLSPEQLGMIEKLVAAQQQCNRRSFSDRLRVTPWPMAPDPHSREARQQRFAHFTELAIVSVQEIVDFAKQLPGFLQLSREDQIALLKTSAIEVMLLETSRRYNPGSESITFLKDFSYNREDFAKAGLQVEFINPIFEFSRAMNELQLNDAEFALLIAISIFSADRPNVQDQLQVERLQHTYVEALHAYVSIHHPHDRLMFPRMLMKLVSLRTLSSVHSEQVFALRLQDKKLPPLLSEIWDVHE
In words: Agonist activity at human LXR-alpha expressed in African green monkey CV1 cells measured after 18 to 20 hrs by luciferase reporter gene assay relative to pan agonist 1-(2,4-difluorobenzyl)-2-oxo-6-(4-phenoxyphenyl)-4-(trifluoromethyl)-1,2-dihydropyridine-3-carbonitrile. In kind it is cell-based. The settings on record: CV-1, human; read-out: Efficacy.

Series [3] deals with T1, Oxysterols receptor LXR-beta (Homo sapiens). In words: Agonist activity at LXR-beta in human HeLa cells assessed as induction of ABCA1 by beta-galactosidase/luciferase reporter gene assay relative to control. In kind it is cell-based. The method in brief:
(§1)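 HeLa cells carrying endogenous LXRα and LXRβ receptors, transfected with an ABCA1 LXREx3 reporter construct; agonist-driven reporter induction measured.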

Series [4] has the same target. In words: Agonist activity at LXR-beta in human whole blood assessed as ABCA1 gene induction by measuring ABCA1 mRNA level after 4 hrs by SYBR-Green dye-based Q-PCR analysis relative to pan agonist 2-(4-(5-(5-cyano-1-(2,4-difluorobenzyl)-6-oxo-4-(trifluoromethyl)-1,6-dihydropyridin-2-yl)thiophen-2-yl)-3-methylphenyl)acetic acid. In kind it is tissue-based.
Series [5] deals with T3, Nuclear receptor subfamily 1 group I member 2 (Homo sapiens, UniProt O75469).
T3 sequence (O75469 whole entry): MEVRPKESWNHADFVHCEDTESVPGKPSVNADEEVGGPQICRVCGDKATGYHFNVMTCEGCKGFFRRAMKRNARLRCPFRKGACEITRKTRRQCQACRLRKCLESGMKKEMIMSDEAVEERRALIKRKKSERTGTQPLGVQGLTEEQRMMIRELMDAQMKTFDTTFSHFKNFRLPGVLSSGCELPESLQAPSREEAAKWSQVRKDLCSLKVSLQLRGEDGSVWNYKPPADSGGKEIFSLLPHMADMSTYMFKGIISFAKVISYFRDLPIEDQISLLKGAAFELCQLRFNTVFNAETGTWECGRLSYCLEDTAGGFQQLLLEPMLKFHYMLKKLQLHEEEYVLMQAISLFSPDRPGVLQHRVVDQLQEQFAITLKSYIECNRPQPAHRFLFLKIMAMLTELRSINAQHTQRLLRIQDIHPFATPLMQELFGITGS
Nature of the series: Agonist activity at human PXR expressed in human HepG2 cells assessed as induction of CYP3A4 measured after 24 hrs by AlamarBlue dye-based luciferase reporter gene assay. Format: cell-based. In general terms: The colour change of resazurin is a common sign of viable cells or microbes.

Series [6] deals with Alpha-1-acid glycoprotein 1 (Homo sapiens, UniProt P02763). Nature of the series: Binding affinity to human alpha-1-AGP at 1 uM measured after 4 hrs by equilibrium dialysis method relative to control. In kind it is ADME. (Equilibrium dialysis compares concentrations on both sides of a semipermeable membrane.)
Series [7] deals with Albumin (Homo sapiens, UniProt P02768). Nature of the series: Binding affinity to human serum albumin at 1 uM measured after 4 hrs by equilibrium dialysis method relative to control. In kind it is ADME.
Series [8] deals with T3, Nuclear receptor subfamily 1 group I member 2. Nature of the series: Agonist activity at human PXR expressed in human HepG2 cells assessed as induction of CYP3A4 measured after 24 hrs by AlamarBlue dye-based luciferase reporter gene assay relative to control. In kind it is cell-based. The note with it: hepg2, 24 h.
The nature of series [9]: Apparent elimination half life in iv dosed cynomolgus monkey. Format: ADME, organism-based, Macaca fascicularis. The note with it: in vivo.
Series [10] can be described thus: Agonist activity at LXR-beta in cynomolgus monkey whole blood assessed as ABCA1 gene induction by measuring ABCA1 mRNA level after 4 hrs by SYBR-Green dye-based Q-PCR analysis. The note with it: Macaca fascicularis. In kind it is tissue-based.
Series [11] is filed under the species Macaca fascicularis. Nature of the series: Agonist activity at LXR-beta in cynomolgus monkey whole blood assessed as ABCA1 gene induction by measuring ABCA1 mRNA level after 4 hrs by SYBR-Green dye-based Q-PCR analysis relative to control. In kind it is tissue-based.
Series [12] relates to Cynomolgus monkey. Nature of the series: In vivo agonist activity at LXR-beta in cynomolgus monkey assessed as ABCG1 gene induction by measuring total RNA level at 1 mg/kg, po qd administered via gavage for 14 days measured after 5 to 6 hrs of last-dose relative to control. In kind it is functional, Macaca fascicularis. The method in brief: (§2)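 Cynomolgus monkeys dosed daily for 14 days. ABCG1 mRNA induction measured in blood cells on day 14 and expressed as fold change. Plasma drug concentration taken about 5 h post-dose. Plasma triglycerides also measured against baseline, with significance by ANOVA.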

Series [13] deals with Cynomolgus monkey. In words: In vivo agonist activity at LXR-beta in cynomolgus monkey assessed as ABCG1 gene induction by measuring total RNA level at 3 mg/kg, po qd administered via gavage for 14 days measured after 5 to 6 hrs of last-dose relative to control. In kind it is functional, Macaca fascicularis. The method in brief:
as §2

Series [14] can be described thus: Plasma concentration in cynomolgus monkey at 1 mg/kg, po qd administered via gavage for 14 days measured after 5 hrs of last-dose by LC/MS/MS analysis. In kind it is ADME, organism-based, Macaca fascicularis. The method in brief: (§3)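 Cynomolgus monkeys dosed daily for 14 days. On day 14, plasma drug concentration was taken 5 h post-dose. Plasma triglycerides were expressed as % elevation over baseline, with significance tested by ANOVA (p < 0.05).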

Series [15] in a line: Plasma concentration in cynomolgus monkey at 3 mg/kg, po qd administered via gavage for 14 days measured after 5 hrs of last-dose by LC/MS/MS analysis. Format: ADME, organism-based, Macaca fascicularis. The method in brief:
as §3

Series [16] can be described thus: Effect on plasma triglyceride level in cynomolgus monkey at 1 mg/kg, po qd administered via gavage for 14 days measured after 24 hrs of last-dose relative to base line. The settings on record: in vivo. In kind it is ADME, organism-based, Macaca fascicularis. The method in brief:
as §3

Series [17] can be described thus: Effect on plasma triglyceride level in cynomolgus monkey at 3 mg/kg, po qd administered via gavage for 14 days measured after 24 hrs of last-dose relative to base line. The note with it: in vivo. In kind it is ADME, organism-based, Macaca fascicularis. Summed up:
as §3

For series [18], the target named is T4, Oxysterols receptor LXR-beta (Homo sapiens, UniProt P55055).
T4 sequence (P55055 whole entry): T1 sequence (whole entry)
In words: Agonist activity at LXR-beta in human HeLa cells assessed as induction of ABCA1 by beta-galactosidase/luciferase reporter gene assay. In kind it is cell-based. Summed up: as §1

Series [19] has as its target T2, Oxysterols receptor LXR-alpha. In words: Agonist activity at human LXR-alpha expressed in African green monkey CV1 cells measured after 18 to 20 hrs by luciferase reporter gene assay. Format: cell-based, CV-1. For orientation: Reporter assays use an easily measured gene product as a stand-in for the process of interest.
Series [20] deals with T4, Oxysterols receptor LXR-beta. Nature of the series: Agonist activity at LXR-beta in human whole blood assessed as ABCA1 gene induction by measuring ABCA1 mRNA level after 4 hrs by SYBR-Green dye-based Q-PCR analysis. Format: tissue-based.
Series [21] in a line: Half life in cynomolgus monkey at 1 mg/kg, iv administered as 10 mins infusion by LC/MS/MS analysis. Format: ADME, organism-based, Macaca fascicularis. The note with it: in vivo.
Series [22] can be described thus: Clearance in cynomolgus monkey at 0.2 mg/kg, iv administered as cassette dose by LC/MS/MS analysis. Format: ADME, organism-based, Macaca fascicularis. The note with it: in vivo.
The nature of series [23]: Half life in cynomolgus monkey at 0.2 mg/kg, iv administered as cassette dose by LC/MS/MS analysis. In kind it is ADME, organism-based, Macaca fascicularis. The note with it: in vivo.
Series [24] can be described thus: Half life in human plasma. In kind it is ADME, cell-free. The method in brief:
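Human plasma half-life was obtained from a clinical single ascending dose PK study.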

Series [25] deals with T5, Alpha-1-acid glycoprotein (Rattus norvegicus, UniProt P02764).
T5 sequence (P02764 whole entry): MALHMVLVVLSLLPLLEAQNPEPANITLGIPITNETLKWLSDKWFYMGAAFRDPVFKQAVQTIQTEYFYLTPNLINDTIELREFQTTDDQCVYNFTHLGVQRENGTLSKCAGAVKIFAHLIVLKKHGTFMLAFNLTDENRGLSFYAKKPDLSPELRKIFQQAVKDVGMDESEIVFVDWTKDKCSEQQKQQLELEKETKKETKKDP
Nature of the series: Binding affinity to rat alpha-1-AGP at 1 uM measured after 4 hrs by equilibrium dialysis method relative to control. The settings on record: rat alpha-1-acid glycoprotein, read-out: PB (converted). Format: ADME.

A short description of series [26]: Binding affinity to dog alpha-1-AGP at 1 uM measured after 4 hrs by equilibrium dialysis method relative to control. In kind it is ADME, Canis lupus familiaris. The note with it: dog alpha-1-acid glycoprotein, read-out: PB (converted).
Series [27] has as its target T4, Oxysterols receptor LXR-beta. Nature of the series: Agonist activity at LXR-beta in human whole blood assessed as ABCG1 gene induction by measuring ABCA1 mRNA level after 4 hrs by SYBR-Green dye-based Q-PCR analysis. Format: tissue-based.
Series [28] has as its target T1, Oxysterols receptor LXR-beta (Homo sapiens). Nature of the series: Agonist activity at LXR-beta in human whole blood assessed as ABCG1 gene induction by measuring ABCA1 mRNA level after 4 hrs by SYBR-Green dye-based Q-PCR analysis relative to pan agonist 2-(4-(5-(5-cyano-1-(2,4-difluorobenzyl)-6-oxo-4-(trifluoromethyl)-1,6-dihydropyridin-2-yl)thiophen-2-yl)-3-methylphenyl)acetic acid. Format: tissue-based.

We go through two compounds from ChEMBL document CHEMBL3867488 (ACS Med Chem Lett, 2016).

Sequence of Albumin (P02768 whole entry): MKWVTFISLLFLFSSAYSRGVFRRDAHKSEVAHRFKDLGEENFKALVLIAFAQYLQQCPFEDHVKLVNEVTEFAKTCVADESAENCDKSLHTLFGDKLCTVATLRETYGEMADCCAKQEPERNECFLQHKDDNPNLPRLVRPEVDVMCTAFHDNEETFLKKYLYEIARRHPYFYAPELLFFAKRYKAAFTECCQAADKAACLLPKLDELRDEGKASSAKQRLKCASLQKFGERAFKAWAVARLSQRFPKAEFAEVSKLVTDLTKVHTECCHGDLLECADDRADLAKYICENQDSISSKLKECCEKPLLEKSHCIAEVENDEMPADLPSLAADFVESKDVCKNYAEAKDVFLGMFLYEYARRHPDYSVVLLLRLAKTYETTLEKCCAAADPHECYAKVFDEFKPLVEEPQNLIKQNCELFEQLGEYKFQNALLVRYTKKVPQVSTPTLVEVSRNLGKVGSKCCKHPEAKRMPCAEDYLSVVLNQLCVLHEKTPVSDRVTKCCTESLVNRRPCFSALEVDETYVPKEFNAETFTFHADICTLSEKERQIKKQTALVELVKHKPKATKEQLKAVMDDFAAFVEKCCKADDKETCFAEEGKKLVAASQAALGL
Sequence of Alpha-1-acid glycoprotein 1 (P02763 whole entry): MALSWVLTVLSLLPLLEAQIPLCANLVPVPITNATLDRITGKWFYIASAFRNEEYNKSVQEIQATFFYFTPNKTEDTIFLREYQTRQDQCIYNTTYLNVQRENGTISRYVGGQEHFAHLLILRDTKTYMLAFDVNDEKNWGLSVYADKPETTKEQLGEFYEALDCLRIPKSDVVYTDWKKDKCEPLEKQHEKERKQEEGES

As usually defined, the EC50 is the concentration at which the effect is half-maximal. Take `CC(C)(O)c1cn(-c2ccc(-c3cc(F)c(CO)c(S(C)(=O)=O)c3)cc2)c(C(C)(C)c2cccc(F)c2Cl)n1`: the Efficacy in series [1] turned out to be 68%; in series [3], 16%; in series [4], 34%; in series [11] it was 29%. Besides, in [2], the Emax was 12%. Besides, the EC50 in [5] is 3000 nM; in [10], 52 nM. The PB in series [6] (isolated protein, 4 h, 1 µM) is listed as 87.6%; in series [7] (isolated protein, 4 h, 1 µM) it was 94.4%. Besides, the Activity in series [8] turned out to be 85%; in series [16], 2%; in series [17] it was 58%. Besides, in [9], the betat1/2(app) was 10 to 12 h. The “fold change (FC)” value in series [12] is 4; in [13] it was 10. The concentration at 5 h in series [14] was 85 nM; in series [15], 310 nM.
As a reminder, the clearance is the volume of plasma or blood freed of the substance per unit of time. For orientation: half-life means the time in which the quantity being followed falls by half. Consider `CC(C)(O)c1cn(-c2ccc(-c3cccc(S(C)(=O)=O)c3)cc2)c(C(C)(C)c2ccccc2Cl)n1` [BMS-779788], for which the Emax in series [2] worked out at 38%. For the same compound, the concentration for a half-maximal effect (EC50) came to 33 nM in series [18], 220 nM in series [19], 1200 nM in [20] and 1100 nM in series [27]. In addition, the Efficacy worked out at 50% in [3], 55% in series [4] and 60% in [28]. The t1/2 in series [21] came to 7.4 h. This compound registered a clearance in [22] of 2.9 mL/min/kg. Further, the half-life in series [23] was 8.9 h; in series [24], 100 to 200 h. The fraction unbound at 4 h, 1 µM was 0.001 in [6] (human alpha-1-acid glycoprotein, read-out: PB); 0.028 to 0.03 in [7] (human serum albumin, read-out: PB); 0.08 in series [25]; 0.02 in series [26].
